Results as given in ChEMBL document CHEMBL2150886, “Synthesis of [3β-acetoxy-urs-12-en-28-oyl]-1-monoglyceride and investigation on its anti tumor effects against BGC-823” (Bioorg Med Chem, 2011).

Legend:
Mus musculus [1] = experiment: Toxicity in human BGC823 cells xenografted nude mouse assessed as body weight changes at 6 mg/kg, iv treated on day 1 post tumor implant (reference value: 19.69 +/- 1.21 grams); type: organism-based, BGC-823; design: dose 6 mg/kg, route intravenous; conditions: in vivo
Mus musculus [2] = experiment: Toxicity in human BGC823 cells xenografted nude mouse assessed as body weight changes at 6 mg/kg, iv treated 2 times on day 1 and day 4 post tumor implant (reference value: 20.58 +/- 1.35 grams); type: organism-based, BGC-823; design: dose 6 mg/kg, route intravenous; conditions: in vivo
Method in brief: (§1)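 Nude mice (male, 5 weeks, 18–22 g) carried subcutaneous BGC-823 xenografts from 1 × 10⁷ cells. Dosing started at about 200 mm³ tumour volume, with eight mice per group. Each dose was 0.2 mL given iv; the saline control received 0.9% saline. Body weight was recorded on days 1, 4, 7, 10, 13 and 16 of treatment and reported as mean ± SD, n = 8.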

Mus musculus [3] = experiment: Toxicity in human BGC823 cells xenografted nude mouse assessed as body weight changes at 6 mg/kg, iv treated 4 times on day 1, 4, 7 and 10 post tumor implant (reference value: 20.54 +/- 1.45 grams); type: organism-based, BGC-823; design: dose 6 mg/kg, route intravenous; conditions: in vivo; method in brief: as §1
Mus musculus [4] = experiment: Toxicity in human BGC823 cells xenografted nude mouse assessed as body weight changes at 30 mg/kg, iv treated on day 1 post tumor implant (reference value: 19.69 +/- 1.21 grams); type: organism-based, BGC-823; design: dose 30 mg/kg, route intravenous; conditions: in vivo; method in brief: as §1
Mus musculus [5] = experiment: Toxicity in human BGC823 cells xenografted nude mouse assessed as body weight changes at 30 mg/kg, iv treated 2 times on day 1 and day 4 post tumor implant (reference value: 20.58 +/- 1.35 grams); type: organism-based, BGC-823; design: dose 30 mg/kg, route intravenous; conditions: in vivo; method in brief: as §1
Mus musculus [6] = experiment: Toxicity in human BGC823 cells xenografted nude mouse assessed as body weight changes at 30 mg/kg, iv treated 4 times on day 1, 4, 7 and 10 post tumor implant (reference value: 20.54 +/- 1.45 grams); type: organism-based, BGC-823; design: dose 30 mg/kg, route intravenous; conditions: in vivo; method in brief: as §1
Mus musculus [7] = experiment: Toxicity in human BGC823 cells xenografted nude mouse assessed as body weight changes at 30 mg/kg, iv treated 5 times on day 1, 4, 7, 10 and day 13 post tumor implant (reference value: 20.21 +/- 1.83 grams); type: organism-based, BGC-823; design: dose 30 mg/kg, route intravenous; conditions: in vivo; method in brief: as §1
BGC-823 [8] = experiment: Cytotoxicity against human BGC823 cells by MTT assay; type: functional, cell-based
Method in brief: (§2)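 Cells were grown in RPMI-1640 with 10% heat-inactivated FCS at 37 °C under 5% CO₂, seeded at 5 × 10³ per well and left 24 h. Compounds in DMSO were diluted in medium to 0.5% final DMSO; controls received 0.5% DMSO. Exposure was 24–72 h, followed by MTT for 4 h, formazan dissolved in DMSO, and A570. Six wells per sample; IC₅₀ taken at 50% inhibition; ≥3 repeats.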

[9] = Cytotoxicity against human GES-1 cells incubated for 48 hrs by MTT assay; type: cell-based; conditions: GES1, 48 h; method in brief: as §2
BGC-823 [10] = experiment: Cell cycle arrest in human BGC823 cells assessed as accumulation of cells at subG0/G1 phase incubated for 24 to 72 hrs by propidium iodide staining based flow cytometry; type: functional
Method in brief: (§3)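 BGC-823 cells were exposed to 20 µM for 24, 48 or 72 h, or to 10, 20 or 40 µM for 48 h. About 10⁶ cells were harvested and stained with propidium iodide using a cell cycle kit, then analysed by flow cytometry. Percentages were read for sub-G0/G1, G0/G1, S and G2/M. Each experiment was run at least three times; mean ± SD.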

BGC-823 [11] = experiment: Cell cycle arrest in human BGC823 cells assessed as accumulation of cells at subG0/G1 phase at 40 uM incubated for 24 to 72 hrs by propidium iodide staining based flow cytometry (Rvb= 0.66%); type: functional
BGC-823 [12] = experiment: Cell cycle arrest in human BGC823 cells assessed as accumulation of cells at subG0/G1 phase at 20 uM incubated for 24 hrs by propidium iodide staining based flow cytometry (Rvb= 0.66%); type: functional; method in brief: as §3
BGC-823 [13] = experiment: Induction of apoptosis in human BGC823 cells assessed as induction of DNA fragmentation at 10 to 40 uM incubated for 48 hrs by alkaline comet assay; type: functional, cell-based
Method in brief: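 Alkaline comet assay on about 10⁵ BGC-823 cells after 48 h at 37 °C with 10, 20 or 40 µM. Cells with diffuse fan-like tails and small heads were scored as apoptotic; large defined heads with minimal DNA diffusion were scored as normal.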

BGC-823 [14] = experiment: Induction of apoptosis in human BGC823 cells assessed as early apoptotic cell population at 10 uM by annexinV/propidium iodide staining (reference value: 1.9%); type: functional
BGC-823 [15] = experiment: Induction of apoptosis in human BGC823 cells assessed as necrotic damaged cell population at 10 uM by annexinV/propidium iodide staining (reference value: 0.5%; type: functional
BGC-823 [16] = experiment: Induction of apoptosis in human BGC823 cells assessed as viable cell population at 20 uM by annexinV/propidium iodide staining (reference value: 95.5%); type: functional
BGC-823 [17] = experiment: Induction of apoptosis in human BGC823 cells assessed as early apoptotic cell population at 20 uM by annexinV/propidium iodide staining (reference value: 1.9%); type: functional
BGC-823 [18] = experiment: Induction of apoptosis in human BGC823 cells assessed as necrotic damaged cell population at 20 uM by annexinV/propidium iodide staining (reference value: 0.5%; type: functional
BGC-823 [19] = experiment: Induction of apoptosis in human BGC823 cells assessed as viable cell population at 30 uM by annexinV/propidium iodide staining (reference value: 95.5%); type: functional
BGC-823 [20] = experiment: Induction of apoptosis in human BGC823 cells assessed as early apoptotic cell population at 30 uM by annexinV/propidium iodide staining (reference value: 1.9%); type: functional
BGC-823 [21] = experiment: Induction of apoptosis in human BGC823 cells assessed as necrotic damaged cell population at 30 uM by annexinV/propidium iodide staining (reference value: 0.5%; type: functional
BGC-823 [22] = experiment: Induction of apoptosis in human BGC823 cells assessed as early apoptotic cell population at 40 uM by annexinV/propidium iodide staining (reference value: 1.9%); type: functional
BGC-823 [23] = experiment: Induction of apoptosis in human BGC823 cells assessed as late apoptotic cell population at 40 uM by annexinV/propidium iodide staining (reference value: 2.1%); type: functional
BGC-823 [24] = experiment: Reduction in survivin protein expression in human BGC823 cells at 10 uM incubated for 48 hrs by Western blotting; type: functional
Method in brief: (§4)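 BGC-823 cells were treated with 10, 20 or 40 µM for 48 h, detached with trypsin/EDTA, and more than 10⁶ cells were lysed. Protein was quantified by Bradford, and 150–200 µg per lane was run on 12.5% SDS-PAGE and transferred to PVDF. Antibodies: Survivin 1:1000, Bcl-2 1:200, β-actin 1:1000; HRP secondary 1 h; ECL detection. Expression was quantified relative to control.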

BGC-823 [25] = experiment: Reduction in survivin protein expression in human BGC823 cells at 20 uM incubated for 48 hrs by Western blotting; type: functional; method in brief: as §4
BGC-823 [26] = experiment: Reduction in survivin protein expression in human BGC823 cells at 40 uM incubated for 48 hrs by Western blotting; type: functional; method in brief: as §4
BGC-823 [27] = experiment: Antitumor activity against human BGC823 cells xenografted in nude mouse assessed as reduction in tumor volume at 6 mg/kg, iv dosed 5 times; type: functional; design: scale not given: the % may be the effect or the level left
Method in brief: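 Male nude mice (5 weeks, 18–22 g) inoculated subcutaneously with 1 × 10⁷ BGC-823 cells. At about 200 mm³ tumours, animals were randomised into four groups of eight. Each received 0.2 mL iv by tail vein; controls got 0.9% saline. Tumour volume was measured daily as 0.5 × length × width²; tumours were weighed at the end. Values are mean ± SD, n = 8.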

CC(=O)O[C@H]1CC[C@]2(C)[C@H]3CC=C4[C@@H]5[C@@H](C)[C@H](C)CC[C@]5(C(=O)OCC(O)CO)CC[C@@]4(C)[C@]3(C)CC[C@H]2C1(C)C (some centres not stated)
Activity (Mus musculus [1]): 19.21 g
Activity (Mus musculus [2]): 20.66 g
Activity (Mus musculus [3]): 20.03 g
Activity (Mus musculus [4]): 19.26 g
Activity (Mus musculus [5]): 19.61 g
Activity (Mus musculus [6]): 19.16 g
Activity (Mus musculus [7]): 19.69 g
IC50 (BGC-823 [8]): 15.7 µM
IC50 [9]: 155 µM
Activity (BGC-823 [10]): Dose-dependent effect
Activity (BGC-823 [11]): 96.13%
Activity (BGC-823 [12]): 3.71%
Activity (BGC-823 [13]): Dose-dependent effect
Activity (BGC-823 [14]): 4.5%
Activity (BGC-823 [15]): 0.2%
Activity (BGC-823 [16]): 72.2%
Activity (BGC-823 [17]): 19.4%
Activity (BGC-823 [18]): 0.1%
Activity (BGC-823 [19]): 19.4%
Activity (BGC-823 [20]): 45.1%
Activity (BGC-823 [21]): 6.5%
Activity (BGC-823 [22]): 7.4%
Activity (BGC-823 [23]): 89.5%
Activity (BGC-823 [24]): 37.6%
Activity (BGC-823 [25]): 43.1%
Activity (BGC-823 [26]): 53.1%
Activity (BGC-823 [27]): 29.3%
